Bioassay records deposited in PubChem BioAssay by several laboratories.
Hits are enriched below; roughly 2.2% of the tested compounds scored in any of these assays.
CCR6 antag = antagonists of human CCR6 receptor; P51684; hit rate 0.49% among 340,000; AID 493098; inhibition, % at 20 µM; CHO-K1 CCR6 PathHunter beta-arrestin, luminescence, CCL20-stimulated;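 active = compounds whose inhibition of the agonist-driven luminescence signal at 20 µM reaches about 50%, limit read from the data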;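 note: cells stimulated with CCL20 at 14 nM final; plate controls were DMSO with CCL20 for no effect and DMSO without agonist for full effect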
APJ antag = APJ receptor antagonism | P35414 | CHO-K1 APJ beta-arrestin complementation, luminescence | inhibition, % at 20 µM | hit rate 0.32% among 330,000 | AID 2521;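 active = inhibition above about 40% at 20 µM, limit read from the data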;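 note: cells challenged with 10 nM apelin-13 agonist together with compound; plate controls were apelin-13 plus DMSO wells for no effect and DMSO wells lacking apelin-13 for full effect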
CXCR6 inh = blocks human CXCR6 beta-arrestin recruitment. hit rate 0.36% among 360,000. AID 602244. inhibition, % at 20 µM. CHO-K1 PathHunter CXCR6 beta-arrestin, luminescence; in the data active = inhibition above about 34%, passing the limit was not always enough;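 note: antagonist mode with CXCL16 agonist at 10 nM final; 0% = 10 nM CXCL16 with DMSO and 100% = unstimulated wells without agonist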
EBI2 antag = blocks human EBI2 receptor beta-arrestin signaling; P32249; EBI2 beta-arrestin recruitment, luminescence, 7a,25-OHC stimulated; inhibition, % at 5 µM; hit rate 0.81% among 360,000; in the data active = inhibition above about 38%;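 note: enzyme fragment complementation signal reports receptor beta-arrestin coupling in cells; 0% = agonist plus DMSO wells and 100% = wells without agonist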
HTR2A ag = mouse HTR2A agonism via beta-arrestin recruitment. P35363. CHO-K1 mHTR2A beta-arrestin complementation, luminescence; percent of 30 µM serotonin response. activation, % at 7.6 µM. hit rate 0.66% among 360,000;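 active = activation above a run cutoff, the mean activation of all tested compounds plus 3 SD, cut at about 14% in these data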;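 note: 0% = plate median of compound wells and 100% = 30 µM serotonin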
Target sequence (P35363 whole entry, looked up): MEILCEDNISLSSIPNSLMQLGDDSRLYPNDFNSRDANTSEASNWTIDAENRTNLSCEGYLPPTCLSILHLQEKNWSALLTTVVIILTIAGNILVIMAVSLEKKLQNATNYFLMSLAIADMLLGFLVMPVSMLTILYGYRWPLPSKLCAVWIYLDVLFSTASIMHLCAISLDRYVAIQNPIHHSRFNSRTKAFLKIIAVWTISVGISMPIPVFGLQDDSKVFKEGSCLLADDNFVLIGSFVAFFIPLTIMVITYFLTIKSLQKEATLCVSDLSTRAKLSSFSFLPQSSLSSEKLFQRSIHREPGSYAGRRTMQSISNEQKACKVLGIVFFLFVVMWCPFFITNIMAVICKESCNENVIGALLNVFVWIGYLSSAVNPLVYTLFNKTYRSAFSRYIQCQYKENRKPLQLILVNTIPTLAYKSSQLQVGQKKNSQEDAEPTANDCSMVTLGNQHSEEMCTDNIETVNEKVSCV
APJ agonist = agonists of human APJ apelin receptor | P35414 | CHO-K1 APJ PathHunter beta-arrestin, luminescence; 0% DMSO wells, 100% apelin | activation, % at 20 µM | hit rate 0.11% among 330,000 | AID 2520;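 active = activation more than six SD over the plate average, tested at 20 µM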;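 note: 0% = DMSO alone and 100% = apelin-13 at 10 nM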
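Assay system – PathHunter CHO-K1 APJ (AGTRL-1) beta-arrestin reporter cells · Compound – one dose, 20 µM compound, 1% DMSO · Timing – compound 90 min 25 °C, reagent 1 h · Measured by – luminescence from split beta-galactosidase complementation, Galacton Star/Emerald II substrate · Measure – beta-arrestin recruitment to APJ as agonist activity, luminescent signal · Benchmarks – DMSO vs Apelin-13 10 nM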
Active calls of the source: *; x = no result given.

SMILES	CCR6 antag	APJ antag	CXCR6 inh	EBI2 antag	HTR2A ag	APJ agonist
O=C(N/N=C/c1ccccc1O)c1cccc(C(F)(F)F)c1	-21	-18	-6	59*	-10	4
O=C(O)Cc1cn(Cc2ccc(F)cc2)c2ccccc12	16	9	14	-6	-1	-3
Nc1nn2c(-c3ccccc3)cc(=O)[nH]c2c1N=Nc1ccc(Br)cc1	43	x	41*	7	5	x
OC(c1ccc(F)c(F)c1)c1nc(-c2cc(F)cc(F)c2)cs1 (centres undefined)	x	x	-9	6	3	x
N#Cc1c(SCC(N)=O)nsc1SCc1ccc(Cl)cc1	5	-5	-7	2	-1	0
O=C(c1ccc(Cl)cc1)N1CCN(c2ccnc3cc(Cl)ccc23)CC1	8	x	-15	51*	3	x
Cc1[nH][nH]c(=O)c1C(c1c(C)[nH][nH]c1=O)c1cn(Cc2ccc(F)cc2)c2ccccc12	79*	x	62*	20	-4	x
CCC(=O)c1ccc(N2CCN(C(=O)c3ccc(Br)cc3)CC2)c(F)c1	5	-15	0	57*	3	0
COc1ccccc1N(CC(=O)NCCSCc1ccc(C)cc1)S(=O)(=O)c1ccccc1	8	-24	8	38	-8	2
CC(=O)Nc1ccc(NC(=O)COc2ccc(-c3ccc(C#N)cc3)cc2)cc1	-3	13	-6	-6	11	-1
CCN(CC)C(=O)C1=C(C)N(Cc2ccc(F)cc2)C(=O)C(CC(=O)NCC2CCCCC2)C1 (centres undefined)	x	x	-1	-1	-3	x
CC1=CN2C(=N)/C(=C/c3ccc(Sc4ccc(Cl)cc4)o3)C(=O)N=C2S1	52*	20	19	3	2	-3
CC(=O)Oc1oc(-c2ccccc2)nc1/C=N/c1ccccn1	51*	26	21	-12	-4	-3
CC(C)(C)C(=O)NC(=S)NNC(=O)c1sc2ccccc2c1Cl	73*	40	62*	-12	2	1
COc1ccc(NC(=O)c2nc(S(=O)(=O)Cc3cccc(C)c3)ncc2Cl)c(OC)c1	2	-8	3	50*	-3	3
COc1ccc(C(C)(O)c2nc(-c3ccccc3OC)cs2)cc1 (centres undefined)	x	x	-5	-1	5	x
C#Cc1ccc([C@@H]2C=C(C(=O)N3CCN(Cc4ccccc4)CC3)O[C@H](OCC)[C@H]2CCCO)cc1	11	11	3	24	-6	3
Nc1nc2c(ncn2[C@@H]2O[C@H](CNCc3cnc(N4CCOCC4)s3)[C@@H](O)[C@H]2O)c(=O)[nH]1	x	x	5	-5	4	x
CC(C)CC1C(=O)N(Cc2cn(Cc3ccco3)nn2)CCS(=O)(=O)N1Cc1ccc(-c2ccccc2)cc1 (centres undefined)	x	x	5	20	-2	x
O=C(Nc1cc(S(=O)(=O)N2CCOCC2)ccc1N1CCCC1)c1ccccc1C(F)(F)F	-2	x	x	x	x	x
C/C(=N/Nc1cc(-c2ccccc2)nc(-c2ccccc2)n1)c1ccc(O)cc1	-8	-18	15	60*	1	-1
Cc1cc(=O)oc2cc(OC(=O)c3ccccc3)ccc12	20	-41	-5	4	-3	-1
Cc1cc2nc(-c3cccc(Br)c3)c(CC3CCCCC3)n2c(C)c1Br	x	x	2	-1	-3	x
O=C1C=CC(=O)c2c(O)c(N3CCN(CCOCCO)CC3)c(Br)c(O)c21	112*	x	76*	-23	-4	x
O=C(NCc1cccnc1)c1cc(C2CCCN(S(=O)(=O)c3cccs3)C2)on1 (centres undefined)	x	x	-11	-7	1	x
SMILES	CCR6 antag	APJ antag	CXCR6 inh	EBI2 antag	HTR2A ag	APJ agonist
COCCNc1nc(-c2ccccc2F)c2sc(-c3ccccc3)cc2n1	x	x	7	19	-7	x
COCCNC(=O)C1(C)CCCN(C(=O)c2cccc(Cl)c2)C1 (centres undefined)	x	x	1	-5	0	x
Cc1ccc(C)c(N=Nc2nc3ccccc3n2C)c1	32	15	28*	42	-10	-10
COc1cc2c(cc1OC)[C@@H](NC(=O)Cc1ccc(F)cc1)[C@H](OCc1ccccc1)C2	16	x	8	3	-2	x
C=CCn1c(N)c(C(=O)OC(C)(C)C)c2nc3ccccc3nc21	19	50*	5	1	0	-10
Cc1ccc(Cl)cc1-c1cc(C(=O)NCc2cc(C(F)(F)F)cc(C(F)(F)F)c2)[nH]n1	x	x	-3	7	-5	x
COc1ccc(N2CCN(Cc3nc(N)nc(N4CCCc5ccccc54)n3)CC2)cc1	7	-2	-2	-6	9	-2
CC1(c2nnnn2-c2ccc3c(c2)OCCO3)CCC(=O)N1CCCn1ccnc1 (centres undefined)	x	x	-4	1	1	x
CCOC(=O)C1=CCN(S(=O)(=O)c2ccccc2Br)C1c1cccc(Cl)c1 (centres undefined)	x	x	5	28	-4	x
C=CCNC(=S)NNC(=O)COc1ccc2cc(Br)ccc2c1	12	29	11	37	16*	-5
CN(C)S(=O)(=O)c1cccc(NC(=O)CSc2cccc3cccnc23)c1	71*	11	51*	29	-8	-6
N#Cc1cc([N+](=O)[O-])c(-n2nnc3ccccc32)c([N+](=O)[O-])c1	x	24	74*	-4	1	4
CN(C)c1ccc(N=Nc2ccc(S(N)(=O)=O)cc2)cc1	29	24	20	10	0	-8
COC(=O)C1=C(C)NC2=C(C(=O)CC(c3cccs3)C2)C1c1ccsc1 (centres undefined)	58*	x	33	22	-9	x
COC(=O)[C@]12CCCCC=C1N(Cc1cccc3ccccc13)C(=O)[C@H](CC(=O)NCCC(C)C)C2	x	x	9	5	0	x
Cc1ccc(C(=O)CSc2nnc(C3CC3)n2C2CC2)s1	4	-3	3	9	3	-1
CC(C)N1C(=O)/C(=C\c2nc3ccccc3c(=O)n2-c2ccccc2)c2ccccc21	24	x	12	55*	5	x
COc1cc(N2C(=O)C=CC2=O)c(OC)cc1Cl	x	2	75*	6	-4	-1
O=[N+]([O-])c1ccc(/C=N/N=C/c2ccc([N+](=O)[O-])o2)o1	61*	x	37	-7	1	x
CN(c1ccccc1)c1nc(N2CCCC2)nc(-n2ccnc2)n1	22	22	9	32	-4	-1
O=C(NC(Nc1nc2ccc([N+](=O)[O-])cc2s1)(C(F)(F)F)C(F)(F)F)c1ccccc1Cl	56*	30	29	15	2	-4
CC1(C(=O)NCCc2ccccc2)Cc2c(-c3ccc(C(N)=O)cc3)ccnc2O1 (centres undefined)	x	x	5	10	1	x
CC(=O)OC[C@]12CC[C@H]3[C@@](C)(CC[C@H]4C(C)(C)CCC[C@]34C)[C@@H]1CC(C1=CC(=O)OC1O)O2 (some centres undefined)	x	x	39	87*	0	x
CN1C(=O)C(N=Nc2ccc([N+](=O)[O-])cc2)SC1=S (centres undefined)	86*	x	45*	-7	-2	x
COc1cc(/C=C/C(=O)c2ccc(NS(=O)(=O)c3ccc(C)cc3)cc2)cc(OC)c1O	27	x	4	27	-6	x
